Data published in ChEMBL document CHEMBL1156509, “Survival in the presence of antifungals: genome-wide expression profiling of Aspergillus niger in response to sublethal concentrations of caspofungin and fenpropimorph” (2007).
Activity calls are given as the source filed them.

Tests used:
[1] = system: Aspergillus niger; experiment: Effect on morphological changes in Aspergillus niger N402 germlings assessed as tip swelling at 0.9 ug/mL after 5 hrs; assay type: functional, organism-based
[2] = system: Aspergillus niger; experiment: Induction of gfaB gene expression in Aspergillus niger by microarray analysis relative to control; assay type: functional
Method in brief: (§1)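 A. niger N402 conidia (5×10^9) grown in 5 L fermentation medium in a bioreactor at 37 °C, pH 3, 250 rpm. Drug in distilled H2O or H2O alone added at 5 h; mycelium harvested by filtration 1 h later and frozen in liquid nitrogen. cRNA hybridized to Affymetrix A. niger GeneChips, two independent bioreactor runs per condition; normalized, ≥1.5-fold change at p 0.05 cutoff.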

[3] = system: Aspergillus niger; experiment: Effect on increase sub apical branching in Aspergillus niger N402 germlings assessed as branching index at 5 ng/mL after 5 hrs; assay type: functional
Method in brief: (§2)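 N402 conidia (5×10^5) were germinated 5 h at 37 °C on coverslips in 5 ml liquid MM plus 0.003% yeast extract. Compound was added (water for controls) and culture continued 1 h at 37 °C. At least 50 adherent germlings were scored microscopically as branched or unbranched; branching index = branched/(branched + unbranched).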

[4] = system: Aspergillus niger; experiment: Induction of dpmA gene expression in Aspergillus niger by microarray analysis relative to control; assay type: functional; method in brief: as §1
[5] = system: Aspergillus niger; experiment: Induction of mkkA gene expression in Aspergillus niger by microarray analysis relative to control; assay type: functional; method in brief: as §1
[6] = system: Aspergillus niger; experiment: Induction of chsB gene expression in Aspergillus niger by microarray analysis relative to control; assay type: functional; method in brief: as §1
[7] = system: Aspergillus niger; experiment: Upregulation of agtA gene expression in Aspergillus niger relative to control; assay type: functional, organism-based
Method in brief: (§3)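 N402 conidia (5×10^9) were grown in 5 l fermentation medium, pH 3, 37 °C, 250 rpm in a bioreactor. After 5 h compound was added (water for controls); mycelium was harvested 1 h later. RNA was hybridized to A. niger Affymetrix GeneChips from two independent bioreactor runs. Genes with ≥1.5-fold change at p < 0.05 after normalization were counted as differentially expressed.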

[8] = system: Aspergillus niger; experiment: Induction of ugpA gene expression in Aspergillus niger by microarray analysis relative to control; assay type: functional; method in brief: as §1
[9] = system: Aspergillus niger; experiment: Induction of gfaA gene expression in Aspergillus niger by microarray analysis relative to control; assay type: functional; method in brief: as §1
[10] = system: Aspergillus niger; experiment: Induction of rapA gene expression in Aspergillus niger by microarray analysis relative to control; assay type: functional; method in brief: as §1
[11] = system: Aspergillus niger; experiment: Induction of GFP tagged PagsA expression in Aspergillus niger JvD1.1 at 25.6 ug/mL by fluorescence microscopy; assay type: functional, organism-based
Method in brief: (§4)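 Conidia of the agsA-promoter GFP reporters (2×10^4 per well, 2× CM) germinated 6 h at 37 °C, then were exposed 3 h at 30 °C to seven 2-fold serial dilutions. GFP in adherent germlings was read by fluorescence microscopy and scored 0 (basal), 1 (intermediate) or 2 (high). Positive control was a PgpdA-H2B-GFP strain; N402 was the negative control.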

[12] = system: Aspergillus niger; experiment: Effect on morphological changes in Aspergillus niger N402 germlings assessed as germ tube elongation and branching at 5 ug/mL after 5 hrs; assay type: functional, organism-based
Method in brief: (§5)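 Compound or water control was added, then 1 h more at 37 °C. Adherent germlings were scored by microscopy, at least 50 per sample, as branched or unbranched. Branching index = branched/total germlings.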

[13] = system: Aspergillus niger; experiment: Antifungal activity against Aspergillus niger RD6.47 by microtiter plate; assay type: functional, organism-based
Method in brief: (§6)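 Reporter germlings (cytoplasmic PagsA-GFP JvD1.1 or nuclear PagsA-H2B-GFP RD6.47), 2×10^4 conidia per well in 2× CM, pre-grown 6 h at 37 °C. A 2-fold dilution series (seven concentrations) was then added and plates were held 3 h at 30 °C. Adherent germlings were imaged, and growth inhibition was scored 0/1/2 from hyphal length.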

[14] = system: Aspergillus niger; experiment: Effect on morphological changes in Aspergillus niger N402 germlings assessed as tip swelling at 5 ng/mL after 5 hrs; assay type: functional, organism-based
[15] = system: Aspergillus niger; experiment: Induction of GFP tagged PagsA-H2B expression in Aspergillus niger RD6.47 at 25.6 ug/mL by fluorescence microscopy; assay type: functional, organism-based; method in brief: as §4
[16] = system: Aspergillus niger; experiment: Induction of dfgC gene expression in Aspergillus niger by microarray analysis relative to control; assay type: functional; method in brief: as §1
[17] = system: Aspergillus niger; experiment: Induction of gelA gene expression in Aspergillus niger by microarray analysis relative to control; assay type: functional; method in brief: as §1
[18] = system: Aspergillus niger; experiment: Induction of crhC gene expression in Aspergillus niger by microarray analysis relative to control; assay type: functional; method in brief: as §1
[19] = system: Aspergillus niger; experiment: Induction of lplB gene expression in Aspergillus niger by microarray analysis relative to control; assay type: functional; method in brief: as §1
[20] = system: Aspergillus niger; experiment: Antifungal activity against Aspergillus niger JvD1.1 by microtiter plate; assay type: functional, organism-based; method in brief: as §6
[21] = system: Aspergillus niger; experiment: Induction of gnaA gene expression in Aspergillus niger by microarray analysis relative to control; assay type: functional; method in brief: as §1
[22] = system: Aspergillus niger; experiment: Effect on morphological changes in Aspergillus niger JvD1.1 assessed as tip swelling; assay type: functional, organism-based
[23] = system: Aspergillus niger; experiment: Induction of bgtB gene expression in Aspergillus niger by microarray analysis relative to control; assay type: functional; method in brief: as §1
[24] = system: Aspergillus niger; experiment: Induction of agtA gene expression in Aspergillus niger by microarray analysis relative to control; assay type: functional; method in brief: as §1
[25] = system: Aspergillus niger; experiment: Induction of hocA gene expression in Aspergillus niger by microarray analysis relative to control; assay type: functional; method in brief: as §1
[26] = system: Aspergillus niger; experiment: Effect on morphological changes in Aspergillus niger RD6.47 assessed as tip swelling; assay type: functional, organism-based
[27] = system: Aspergillus niger; experiment: Antifungal activity against Aspergillus niger RD6.47 at 25.6 ug/mL by microtiter plate; assay type: functional, organism-based; method in brief: as §6
[28] = system: Aspergillus niger; experiment: Effect on morphological changes in Aspergillus niger N402 germlings assessed as germ tube elongation and branching at 0.9 ug/mL after 5 hrs; assay type: functional, organism-based; method in brief: as §5
[29] = system: Aspergillus niger; experiment: Induction of pgmB gene expression in Aspergillus niger by microarray analysis relative to control; assay type: functional; method in brief: as §1
[30] = system: Aspergillus niger; experiment: Effect on morphological changes in Aspergillus niger N402 germlings assessed as branching index at 50 ng/mL; assay type: functional; method in brief: as §2
[31] = system: Aspergillus niger; experiment: Effect on morphological changes in Aspergillus niger N402 germlings assessed as tip swelling at 5 ug/mL after 5 hrs; assay type: functional, organism-based
[32] = system: Aspergillus niger; experiment: Induction of rhoB gene expression in Aspergillus niger by microarray analysis relative to control; assay type: functional; method in brief: as §1
[33] = system: Aspergillus niger; experiment: Antifungal activity against Aspergillus niger JvD1.1 at 25.6 ug/mL by microtiter plate; assay type: functional, organism-based; method in brief: as §6
[34] = system: Aspergillus niger; experiment: Effect on morphological changes in Aspergillus niger N402 germlings assessed as increase in germ tube; assay type: functional, organism-based
Method in brief: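 Bioreactor: 5×10^9 N402 conidia in 5 l fermentation medium, pH 3 controlled, 37 °C, 250 rpm. Compound in water (or water alone) added at 5 h, then 1 h further cultivation. At least 200 germlings per run were counted for germ tubes per germling and subapical branches. Mean ± S.D. from two independent runs.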

[35] = system: Aspergillus niger; experiment: Induction of srgA gene expression in Aspergillus niger by microarray analysis relative to control; assay type: functional; method in brief: as §1
[36] = system: Aspergillus niger; experiment: Induction of agsA expression in Aspergillus niger N402 germlings; assay type: functional, organism-based
Method in brief: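 RNA from 1 h-treated N402 bioreactor germlings (5 h pre-growth, FM pH 3, 37 °C) was hybridised to A. niger Affymetrix arrays, biological duplicate. Data were normalised; differential expression was taken as at least 1.5-fold change with p cutoff 0.05. Northern blots on the same RNA were used for validation.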

[37] = system: Aspergillus niger; experiment: Effect on morphological changes in Aspergillus niger N402 germlings assessed as germ tube elongation and branching at 5 ng/mL after 5 hrs; assay type: functional, organism-based; method in brief: as §5
[38] = system: Aspergillus niger; experiment: Induction of dppA gene expression in Aspergillus niger by microarray analysis relative to control; assay type: functional; method in brief: as §1
[39] = system: Aspergillus niger; experiment: Induction of GFP tagged PagsA-H2B expression in Aspergillus niger RD6.47 by fluorescence microscopy; assay type: functional, organism-based; method in brief: as §4
[40] = system: Aspergillus niger; experiment: Induction of crhB gene expression in Aspergillus niger by microarray analysis relative to control; assay type: functional; method in brief: as §1
[41] = system: Aspergillus niger; experiment: Induction of GFP tagged PagsA expression in Aspergillus niger JvD1.1 by fluorescence microscopy; assay type: functional, organism-based; method in brief: as §4
[42] = system: Aspergillus niger; experiment: Upregulation of Rho2-GTPase gene expression in Aspergillus niger relative to control; assay type: functional, organism-based; method in brief: as §3
[43] = system: Aspergillus niger; experiment: Induction of GFP tagged PagsA expression in Aspergillus niger JvD1.1 at 104.2 ug/mL by fluorescence microscopy; assay type: functional, organism-based
Method in brief: (§7)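 agsA promoter-GFP reporters, cytoplasmic (JvD1.1) or nuclear H2B-targeted (RD6.47). Germlings pre-grown 6 h at 37 °C in 2× CM, exposed 3 h at 30 °C to seven 2-fold dilutions. GFP levels were scored by fluorescence microscopy as 0 (basal), 1 (intermediate) or 2 (high). Controls: gpdA-H2B-GFP strain MA26.1 (positive), N402 (negative).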

[44] = system: Aspergillus niger; experiment: Antifungal activity against Aspergillus niger JvD1.1 at 104.2 ug/mL by microtiter plate; assay type: functional, organism-based
Method in brief: (§8)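 Reporter conidia (2×10^4 per well) were pre-grown 6 h at 37 °C in 2× CM in glass-bottom plates. An equal volume of a 2-fold dilution series (seven concentrations) was added, then 3 h at 30 °C. Medium was discarded and adherent germlings imaged. Growth inhibition was scored 0/1/2 from hyphal length.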

[45] = system: Aspergillus niger; experiment: Antifungal activity against Aspergillus niger RD6.47 at 104.2 ug/mL by microtiter plate; assay type: functional, organism-based; method in brief: as §8
[46] = system: Aspergillus niger; experiment: Induction of GFP tagged PagsA-H2B expression in Aspergillus niger RD6.47 at 104.2 ug/mL by fluorescence microscopy; assay type: functional, organism-based; method in brief: as §7

CC[C@H](C)C[C@H](C)CCCCCCCCC(=O)N[C@H]1C[C@@H](O)[C@@H](NCCN)NC(=O)[C@@H]2[C@@H](O)CCN2C(=O)[C@H]([C@H](O)CCN)NC(=O)[C@H]([C@H](O)[C@@H](O)c2ccc(O)cc2)NC(=O)[C@@H]2C[C@@H](O)CN2C(=O)[C@H]([C@@H](C)O)NC1=O [CASPOFUNGIN]
Activity [1]: Active | fold change (FC) [2]: 7.98 | Activity [3]: 34.5% | fold change (FC) [4]: 1.85 | fold change (FC) [5]: 2.03 | fold change (FC) [6]: 3.08 | Activity [7]: Active | fold change (FC) [8]: 1.64 | fold change (FC) [9]: 2.32 | fold change (FC) [10]: 2.16 | Activity [11]: Active | Activity [12]: Active | Activity [13]: Active | Activity [14]: Active | Activity [15]: Active | fold change (FC) [16]: 2.4 | fold change (FC) [17]: 3.05 | fold change (FC) [18]: 2.03 | fold change (FC) [19]: 1.77 | Activity [20]: Active | fold change (FC) [21]: 3.18 | Activity [22]: Active | fold change (FC) [23]: 1.77 | fold change (FC) [24]: 2.1 | fold change (FC) [25]: 2.03 | Activity [26]: Active | Activity [27]: Active | Activity [28]: Active | fold change (FC) [29]: 1.95 | Activity [30]: 43.7% | Activity [31]: Active | fold change (FC) [32]: 2.32 | Activity [33]: Active | Activity [34]: Active | fold change (FC) [35]: 2.51 | Activity [36]: Active | Activity [37]: Active | fold change (FC) [38]: 2.62 | Activity [39]: Active | fold change (FC) [40]: 2.58 | Activity [41]: Active | Activity [42]: Active

N#Cc1c[nH]cc1-c1cccc2c1OC(F)(F)O2
Activity [43]: Active | Activity [44]: Active | Activity [45]: Active | Activity [46]: Active

Cc1cc(C2CC2)nc(Nc2ccccc2)n1
Activity [43]: Active | Activity [46]: Active

CCCCNC(=O)n1c(NC(=O)OC)nc2ccccc21
Activity [43]: inactive | Activity [44]: Active | Activity [45]: Active | Activity [46]: inactive

COC(=O)N(OC)c1ccccc1COc1ccn(-c2ccc(Cl)cc2)n1
Activity [43]: inactive | Activity [44]: Active | Activity [45]: Active | Activity [46]: inactive

CN(C/C=C/C#CC(C)(C)C)Cc1cccc2ccccc12
Activity [43]: Active | Activity [46]: Active
